Measurements: ChEMBL document CHEMBL1140413, “Synthesis and in vitro evaluation of inhibitors of intestinal cholesterol absorption” (2005)

These molecules were tested on Cricetinae gen. sp. (assay: Effective dose required for reduction of liver cholesterol ester using 7-day cholesterol-fed hamster model). Details: 168 h.
Type: functional

In order of falling ED50:
1. COc1ccc([C@@H]2[C@@H](CCCc3ccccc3)C(=O)N2c2ccc(OC)cc2)cc1 [SCH-48461]  2.2 mg/kg/day
2. O=C1[C@H](CC[C@H](O)c2ccc(F)cc2)[C@@H](c2ccc(O)cc2)N1c1ccc(F)cc1 [EZETIMIBE]  0.04 mg/kg/day

Species: Oryctolagus cuniculus
Experiment: Percent inhibition against cholesterol absorption in brush border membrane vesicle using rabbit small intestine at concentration of 6 uM
Type: functional
Details: not given
Procedure, shortened: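 Cholesterol uptake into brush border membrane vesicles prepared from rabbit whole small intestine, with membrane receptors left intact. Test compounds at a nominal 6 µM; read-out is % inhibition of cholesterol uptake. Average standard deviations ±3% inhibition.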

In order of rising inhibition:
1. CS(=O)(=O)Oc1ccc(C[C@@H](CCC(O)c2ccc(F)cc2)CNc2ccc(F)cc2)cc1 (stereo partly specified)  -2%
2. O=C1[C@H](CCCc2ccccc2)[C@@H](c2ccccc2)N1c1ccc(F)cc1 (racemic)  2%
3. Fc1ccc(N2C[C@H](CCCc3ccccc3)[C@H]2c2ccccc2)cc1 (racemic)  2%
4. O=C1[C@H](CCCc2ccc(F)cc2)[C@@H](c2ccc(O[C@@H]3O[C@H](CO)[C@@H](O[C@@H]4O[C@H](CO)[C@@H](O)[C@@H](O)[C@H]4O)[C@@H](O)[C@H]3O)cc2)N1c1ccc(F)cc1  3%
5. COC1OC(CS(=O)(=O)Oc2ccc(C[C@@H](CCC(O)c3ccc(F)cc3)CNc3ccc(F)cc3)cc2)C(O)C(O)C1O (stereo partly specified)  3%
6. COC1OC(CS(=O)(=O)Oc2ccc([C@@H]3[C@@H](CCCc4ccc(F)cc4)CN3c3ccc(F)cc3)cc2)C(O)C(O)C1O (stereo partly specified)  4%
7. O=C1[C@H](CCCc2ccc(F)cc2)[C@@H](c2ccc(OS(=O)(=O)C[C@@H]3O[C@H](CO)[C@@H](O[C@@H]4O[C@H](CO)[C@@H](O)[C@@H](O)[C@H]4O)[C@@H](O)[C@H]3O)cc2)N1c1ccc(F)cc1  10%
8. CC(C)(C)Oc1ccc([C@@H]2[C@@H](CCC(O)c3ccc(F)cc3)C(=O)N2c2ccc(F)cc2)cc1 (stereo partly specified)  10%
9. CO[C@H]1O[C@@H](COc2ccc([C@@H]3[C@@H](CC[C@H](O)c4ccc(F)cc4)C(=O)N3c3ccc(F)cc3)cc2)[C@@H](O)[C@H](O)[C@@H]1O  13%
10. O=C1[C@H](CC[C@H](O)c2ccc(F)cc2)[C@@H](c2ccc(O[C@@H]3O[C@H](CO)[C@@H](O)[C@@H](O)[C@H]3O)cc2)N1c1ccc(F)cc1  14%
11. O=C1[C@H](CCC(O)c2ccc(F)cc2)[C@@H](c2ccc(OCC3OC(CO)C(O)C(O)C3O)cc2)N1c1ccc(F)cc1 (stereo partly specified)  15%
12. O=C1[C@H](CCC(O)c2ccc(F)cc2)[C@@H](c2ccc(OS(=O)(=O)CC3OC(CO)C(O)C(O)C3O)cc2)N1c1ccc(F)cc1 (stereo partly specified)  15%
13. O=C1[C@H](CC[C@H](O)c2ccc(F)cc2)[C@@H](c2ccc(O)cc2)N1c1ccc(F)cc1 [EZETIMIBE]  16%
14. O=C(O)[C@H]1O[C@@H](Oc2ccc([C@@H]3[C@@H](CCC(O)c4ccc(F)cc4)C(=O)N3c3ccc(F)cc3)cc2)[C@H](O)[C@H](O)[C@@H]1O (stereo partly specified)  19%
15. O=S(=O)(Oc1ccc([C@@H]2[C@@H](CCC(O)c3ccc(F)cc3)CN2c2ccc(F)cc2)cc1)c1ccccc1 (stereo partly specified)  19%
16. O=S(=O)(CC1OC(CO)C(O)C(O)C1O)Oc1ccc([C@@H]2[C@@H](CCC(O)c3ccc(F)cc3)CN2c2ccc(F)cc2)cc1 (stereo partly specified)  20%
17. COC1OC(CS(=O)(=O)Oc2ccc([C@@H]3[C@@H](CCC(O)c4ccc(F)cc4)C(=O)N3c3ccc(F)cc3)cc2)C(O)C(O)C1O (stereo partly specified)  20%
18. CS(=O)(=O)Oc1ccc([C@@H]2[C@@H](CCC(O)c3ccc(F)cc3)CN2c2ccc(F)cc2)cc1 (stereo partly specified)  22%
19. O=C1[C@H](CCC(O)c2ccc(F)cc2)[C@@H](c2ccc(OS(=O)(=O)c3ccccc3)cc2)N1c1ccc(F)cc1 (stereo partly specified)  26%
20. COC1OC(CS(=O)(=O)Oc2ccc([C@@H]3[C@@H](CCC(O)c4ccc(F)cc4)CN3c3ccc(F)cc3)cc2)C(O)C(O)C1O (stereo partly specified)  27%
21. O=C1[C@H](CCC(O)c2ccc(F)cc2)[C@@H](c2ccc(O[C@@H]3O[C@H](CO)[C@@H](O[C@@H]4O[C@H](CO)[C@@H](O)[C@@H](O)[C@H]4O)[C@@H](O)[C@H]3O)cc2)N1c1ccc(F)cc1 (stereo partly specified)  27%
22. O=C1[C@H](CC[C@H](O)c2ccc(F)cc2)[C@@H](c2ccc(OC[C@@H]3O[C@H](CO)[C@@H](O[C@@H]4O[C@H](CO)[C@@H](O)[C@@H](O)[C@H]4O)[C@@H](O)[C@H]3O)cc2)N1c1ccc(F)cc1  28%
23. CS(=O)(=O)Oc1ccc([C@@H]2[C@@H](CCC(O)c3ccc(F)cc3)C(=O)N2c2ccc(F)cc2)cc1 (stereo partly specified)  30%
24. O=C1[C@H](CC[C@H](O)c2ccc(F)cc2)[C@@H](c2ccc(OS(=O)(=O)C[C@@H]3O[C@H](CO)[C@@H](O[C@@H]4O[C@H](CO)[C@@H](O)[C@@H](O)[C@H]4O)[C@@H](O)[C@H]3O)cc2)N1c1ccc(F)cc1  41%
